Published values collected from several papers.
Protocols differ between the studies behind these lines.
Target: Homeodomain-interacting protein kinase 2 (HIPK2, Homo sapiens, UniProt Q9H2X6)
Observed: enzyme activity
Action: inhibitor

Structure (SMILES)	assay	setting	remaining activity [%]
O=C(O)c1ccc2c(c1)nc(Nc1ccc(Cl)cc1)c1ccncc12	radiometric	1 µM	-1
FC(F)c1nc2ccccc2n1-c1nc(N2CCOCC2)nc(N2CCOCC2)n1	–	10 µM	63
CC(C)(C)C(=O)c1sc(NC2CCCCC2)nc1N	–	10 µM	79
O=C(Nc1cnn(-c2csc(C(=O)NC3COC3)c2)c1)Nc1ccccc1Cl	–	5 µM	102
COc1cc(Nc2cnc(C#N)c(O[C@H](C)CN(C)C)n2)ncc1-c1cnn(C)c1	radiometric	1 µM	89
Nc1nc(Nc2ccccc2)sc1C(=O)c1c(F)cccc1F	–	10 µM	16
Cn1c(=O)n(-c2ccc(C(C)(C)C#N)cc2)c2c3cc(-c4cnc5ccccc5c4)ccc3ncc21	–	10 µM	101
O=C(O)c1ccc2c(c1)nc(NCCc1ccccc1)c1ccncc12	radiometric	1 µM	4
CC(C)(C)c1nc2c(s1)c1nc(N)ncc1c1ccc(NS(=O)(=O)c3c(F)cccc3F)c(F)c12	radiometric	1 µM	80
Cc1ccc(C(=O)Nc2ccc(CN3CCN(C)CC3)c(C(F)(F)F)c2)cc1C#Cc1cnc2cccnn12	–	23.5 nM	100
O=C(O)c1ccc2c(c1)nc(Nc1ccccc1)c1ncncc12	radiometric	1 µM	2
CCN(CC)c1ccc(C2=NNC(=O)CC2C)cc1[N+](=O)[O-] (stereo not shown)	–	10 µM	106
COc1cc(Cl)c(C(=O)N[C@@H](CN[C@H]2CC[C@@H](N)CC2)Cc2ccc(C#N)cc2)cc1-c1ccc(CN[C@H](C)c2ccc(C)cc2)o1	–	1 µM	105
